Series [1] is described as follows: Metal chelating activity assessed as compound-Cu2+ complex formation at 50 uM measured after 40 mins in absence of H2O2 by UV spectrophotometric method. The essentials: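 Stock in DMSO diluted into PBS (10 mM, pH 7.4) to a final 50 µM, with 50 µM CuCl₂ added and no H₂O₂. UV spectrum recorded over 40 min at room temperature.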
The subject of series [2] is SW1990. Briefly: Induction of apoptosis in human SW1990 cells assessed as increase in cleaved caspase-3 expression at 8 to 12 uM measured after 24 hrs by Western blot analysis. In kind it is functional, cell-based. Conditions: dose 8-12 µM. The essentials:
(§1)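 SW1990 cells seeded 5 × 10⁵ per well and grown 24 h at 37 °C, then treated 24 h. Lysates quantified by BCA, resolved by SDS-PAGE and transferred to nitrocellulose. Blocked in 5% milk, probed overnight at 4 °C for cleaved caspase-3, cleaved caspase-9, Bax and Bcl-2, then HRP secondary 2 h. ECL detection.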
(Immunoblotting shows a protein as a band on a membrane.)

Series [3] relates to PANC-1. Briefly: Cytotoxicity against human PANC-1 cells assessed as reduction in cell viability measured after 48 hrs in presence of CuCl2 by MTT assay. In kind it is functional, cell-based. The settings on record: PANC-1, 48 h. The essentials: (§2)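 Cells seeded 6 × 10⁴ per well, cultured 24 h at 37 °C under 5% CO₂, then exposed to compound for 48 h, with or without 50 µM CuCl₂ or FeCl₃ co-incubation. MTT added for 4 h at 37 °C, formazan dissolved in DMSO, A490 read. IC50 reported as mean (SD), n = 3.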
A general note: Tetrazolium assays rely on reduction of a dye to a coloured formazan, in cell work by metabolically active cells.

A short description of series [4]: Drug metabolism in human SW1990 cells assessed as nitric oxide release by measuring increase in 3-nitrotyrosine-containing cytochrome-c expression at 8 to 12 uM measured after 24 hrs by Western blot analysis. In kind it is ADME, cell-based. The settings on record: sw1990, 24 h. The essentials:
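SW1990 cells treated 24 h, or pretreated 1 h with carboxyl-PTIO (50 µM) before 24 h treatment. Mitochondrial proteins extracted and lysed (30 µg/lane), run on SDS-PAGE, blotted to PVDF and probed with anti-3-nitrotyrosine antibody. Mean ± SD, n = 3.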

A short description of series [5]: Metal chelating activity assessed as compound-Cu2+ complex stoichiometry ratio of […] after 1 hr by Job's plot analysis.
Series [6] can be described thus: Metal chelating activity assessed as compound-Cu2+ complex formation by measuring intracellular HO level in human SW1990 cells at 10 uM measured after 1 hr in presence of CuCl2 by HO probe based confocal laser scanning microscopic analysis. In kind it is cell-based. The essentials:
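SW1990 cells at 80% confluence were loaded with 20 µM HO· probe at 37 °C for 30 min and rinsed. They then received 50 µM CuCl₂, followed by 10 µM compound for 1 h. For the scavenger arm, 1 mM tempol was given for 30 min before CuCl₂. CLSM imaging at λex 570 / λem 650 nm gave mean intensity; n = 3.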

The nature of series [7]: Stability of compound in pH 5 PBS buffer assessed as parent compound remaining measured after 24 hrs by RP-HPLC analysis. In kind it is physicochemical. Conditions: read-out: Stabilty. The essentials:
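Compound (1 µM) stirred at 37 °C either in PBS (pH 5.0, 7.4 or 10.0) containing 5% DMSO or in DMEM with 10% FBS. Aliquots were analysed by RP-HPLC (0.1% TFA water/methanol gradient, 256 nm) for remaining intact compound, up to 24 h.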

Series [8] deals with SW1990. Briefly: Cell cycle arrest in human SW1990 cells assessed as increase in accumulation at G1-phase at 12 uM measured after 24 hrs by propidium iodide staining based flow cytometry. In kind it is functional. The essentials:
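SW1990 cells seeded 5 × 10⁵ per well, grown 24 h, then treated 24 h. Washed in ice-cold PBS, fixed ≥24 h in ice-cold 70% alcohol, RNase A treated, PI-stained 30 min at 4 °C in the dark. DNA content read by flow cytometry to give cycle distribution. Mean ± SD, n = 3.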

Series [9] concerns PANC-1. In words: Cytotoxicity against human PANC-1 cells assessed as reduction in cell viability measured after 48 hrs in presence of FeCl3 by MTT assay. Conditions: PANC-1, 48 h. In kind it is functional, cell-based. The essentials: as §2
Series [10] relates to SW1990. Briefly: Antitumor activity against human SW1990 cells xenografted in Balb/c nude mouse assessed as tumor growth inhibition at 20 mg/kg, iv administered every 3 days measured after 21 days relative to control. In kind it is functional. Conditions: 504 h, time 21 day, read-out: TGI. The essentials:
(§3)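 Male BALB/c nude mice, 3–5 weeks old, given 1 × 10⁷ SW1990 cells subcutaneously; when tumors reached about 65 mm³, randomised to groups of eight. Saline vehicle control, dosing intravenously every three days. Tumor size monitored every two days for three weeks; tumors dissected at sacrifice on day 21, volume = d² × D/2 (d smallest, D largest diameter). Mean ± SD.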
A general note: Xenograft models place foreign cells or tissue in a host animal.

The subject of series [11] is SW1990. Briefly: Induction of apoptosis in human SW1990 cells assessed as decrease in Bcl-2 expression at 8 to 12 uM measured after 24 hrs by Western blot analysis. In kind it is functional, cell-based. Conditions: dose 8-12 µM. The essentials:
as §1

The subject of series [12] is SW1990. In words: Induction of apoptosis in human SW1990 cells at 12 uM measured after 24 hrs in presence of NO scavenger Carboxyl-PTIO by Annexin V-FITC/propidium iodide staining based flow cytometry. In kind it is functional, cell-based. The essentials:
(§4)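 SW1990 cells seeded 5 × 10⁵ per well and grown 24 h, then treated 24 h at 8 or 12 µM. Optional 1 h pretreatment with 20 mM NAC or 50 µM carboxyl-PTIO before 12 µM treatment. Cells stained with annexin V-FITC 15 min and PI 5 min at room temperature in the dark, then analysed by flow cytometry. Mean ± SD, n = 3.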

Series [13] relates to SW1990. In words: Antitumor activity against human SW1990 cells xenografted in Balb/c nude mouse assessed as tumor size at 20 mg/kg, iv administered every 3 days measured after 21 days (reference value: 1.23 +/- 0.25 cm3). In kind it is functional. Conditions: time 21 day. The essentials:
as §3

A short description of series [14]: Prodrug activation in OH at 100 uM measured after 1 hr by RP-HPLC analysis. The essentials:
(§5)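 Compound (100 µM) incubated at 37 °C for 1 h with one of: ROS species (1 mM), NO solution (1 mM), GSH (200 µM), CuCl₂ (10 µM) or FeCl₃ (10 µM). Percent decomposed was determined by RP-HPLC (ODS column, 0.1% TFA water/methanol gradient, 1 mL/min, 256 nm).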

A short description of series [15]: Prodrug activation in tBuO at 100 uM measured after 1 hr by RP-HPLC analysis. The essentials:
as §5

The test system of series [16] is SW1990. Briefly: Cytotoxicity against human SW1990 cells assessed as reduction in cell viability measured after 48 hrs by MTT assay. In kind it is functional, cell-based. Conditions: SW1990, 48 h. The essentials: as §2
A short description of series [17]: Prodrug activation in NO at 100 uM measured after 1 hr by RP-HPLC analysis. The essentials:
as §5

For series [18], the system named is SW1990. Briefly: Induction of apoptosis in human SW1990 cells at 12 uM measured after 24 hrs in presence of ROS quencher NAC by Annexin V-FITC/propidium iodide staining based flow cytometry. In kind it is functional, cell-based. The essentials: as §4
A short description of series [19]: Cytotoxicity against human H6C7 cells assessed as reduction in cell viability measured after 48 hrs by MTT assay. In kind it is cell-based. The settings on record: H6C7, 48 h. The essentials: as §2
The nature of series [20]: Stability of compound in presence of Cu2+ at 100 uM measured after 1 hr by RP-HPLC analysis. In kind it is physicochemical. The essentials: as §5

The values that follow come from ChEMBL document CHEMBL4732146, “Nitric oxide-donating and reactive oxygen species-responsive prochelators based on 8-hydroxyquinoline as anticancer agents” (Eur J Med Chem, 2021).

Calls of active or inactive are those of the source. The rule behind the calls is not given here.

By IC50 is commonly meant the concentration that inhibits the measured activity by half. In the case of `O=C(NCCCOc1no[n+]([O-])c1S(=O)(=O)c1ccccc1)c1ccc2cccc(OCc3ccc(B(O)O)cc3)c2n1`, the result (in [1]; with SW1990 [12]; with SW1990 [18]) was inactive. In addition, the result (with SW1990 [2]; in [6]; in the series with SW1990 [8]; with SW1990 [11]) was Active. The IC50 in the series with PANC-1 [3] is 1.69 µM; with PANC-1 [9], 17.6 µM; in the series with SW1990 [16], 8.83 µM; in [19], above 50 µM. In addition, the Drug metabolism result in series [4] is on record as “Metabolite_Detected”; in [14], “Metabolite_Notdetected”; in [15], “Metabolite_Notdetected”; in series [17], “Metabolite_Notdetected”. Besides, in [5], the Ratio stood at 0.64. For the same molecule, in series [7], the remaining at 24 h was above 80%. In addition, the inhibition in vivo at 20 mg/kg in the series with SW1990 [10] amounted to 61.8%. Moreover, the Activity in the series with SW1990 [13] worked out at 0.47 cm3. In addition, the Stabilty result in series [20] is given as “Stable”.
